8 compounds from ChEMBL document CHEMBL1129389, “Mechanism-based design of parasite-targeted artemisinin derivatives: synthesis and antimalarial activity of benzylamino and alkylamino ether analogues of artemisinin” (J Med Chem, 1996) can be followed below.

In test [1] the test system is Plasmodium falciparum. The test can be described thus: Antimalarial activity against Plasmodium falciparum HB3. The format is functional, organism-based. In short, it runs like this: (§1)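 Parasites kept in continuous culture in human erythrocytes (2–5%) in RPMI 1640 with 25 mM HEPES, 32 mM NaHCO3 and 10% human serum, gassed 3% O2/4% CO2/93% N2. 48 h assay: 1% initial parasitemia, 5% hematocrit, ethanol stocks (final <1% ethanol); [3H]hypoxanthine added after 24 h at 37 °C, counted after further 24 h. IC50 by probit interpolation; triplicate.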

The test system of test [2] is Plasmodium falciparum. The test can be described thus: Antimalarial activity against Plasmodium falciparum K1. In kind it is functional, organism-based. The gist of the method:
as §1

As usually defined, the IC50 is the concentration at which inhibition is half-maximal. Take `CNCCO[C@H]1OC2O[C@@]3(C)CC[C@H]4[C@H](C)CCC([C@H]1C)[C@@]24OO3` (stereo partly specified): the IC50 is 2.7 nM in the test with Plasmodium falciparum [1] and 2.4 nM in the test with Plasmodium falciparum [2].

On to `C[C@@H]1CCC2[C@@H](C)[C@@H](OCc3ccc(CN4CCCCC4)cc3)OC3O[C@@]4(C)CC[C@@H]1[C@]32OO4` (stereo partly specified), for which the figures for the IC50 in the test on Plasmodium falciparum [1] and in the test with Plasmodium falciparum [2] were 12.2 nM and 9.8 nM, respectively.

`CCN(CC)Cc1ccc(CO[C@H]2OC3O[C@@]4(C)CC[C@H]5[C@H](C)CCC([C@H]2C)[C@@]35OO4)cc1` (stereo partly specified): the half-maximal inhibitory concentration (IC50) in the test with Plasmodium falciparum [1] is 3.1 nM; in the test on Plasmodium falciparum [2], 1.4 nM.

`C[C@@H]1CCC2[C@@H](C)[C@@H](OCc3ccc(CN4CCOCC4)cc3)OC3O[C@@]4(C)CC[C@@H]1[C@]32OO4` (stereo partly specified): the IC50 with Plasmodium falciparum [1] amounted to 50 nM; in the test with Plasmodium falciparum [2] it was 35 nM.

Regarding `C[C@@H]1CCC2[C@@H](C)[C@@H](OCc3ccc(CO)cc3)OC3O[C@@]4(C)CC[C@@H]1[C@]32OO4` (stereo partly specified), the IC50 with Plasmodium falciparum [1] was 4.2 nM; in the test with Plasmodium falciparum [2], 4.4 nM.

With `CCNCCO[C@H]1OC2O[C@@]3(C)CC[C@H]4[C@H](C)CCC([C@H]1C)[C@@]24OO3` (stereo partly specified), the IC50 with Plasmodium falciparum [1] and in the test on Plasmodium falciparum [2] was 4.1 nM each time.

Regarding `C[C@@H]1CC[C@H]2[C@@H](C)C(=O)O[C@@H]3O[C@@]4(C)CC[C@@H]1[C@]32OO4` [ARTEMISININ], the IC50 with Plasmodium falciparum [1] worked out at 7.3 nM; in the test with Plasmodium falciparum [2], 6.4 nM.

For `C[C@@H]1CCC2[C@@H](C)[C@@H](OCc3ccc(CN4CCCC4)cc3)OC3O[C@@]4(C)CC[C@@H]1[C@]32OO4` (stereo partly specified), the IC50 with Plasmodium falciparum [1] and in the test on Plasmodium falciparum [2] was 2.3 nM in each case.
